One may read the viability as a read-out of living cells in per cent, often relative to untreated cells. A word on the inhibition: it is the relative decrease from the control value, in per cent.

Unmarked numbers belong to inactive results. Inconclusive results are not listed. Calls of active or inactive are those of the source.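 Rule for the calls, unless noted: active = viability increase at or above a cutoff of the median across tested compounds plus 3 SD (cut at about 8.5% in these data, passing the limit was not always enough); inconclusive = some gains above the cutoff, reason not given; inactive = the rest.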

Assay [1] is described as follows: S. cerevisiae growth inhibition in permissive medium (OD615), pilot counter-assay for S. cerevisiae lifespan shortening project, permissive growth control (AID 705;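 active = growth inhibition above 25% in both replicates, a cutoff set 3 SD above the mean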). As to conditions: OD615, 24 h, at 10 µM, active compounds read high. Put shortly: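 Test system: Saccharomyces cerevisiae strain carrying genetically modified DeaD replicative-lifespan system; buffer or medium: SC raffinose/galactose permissive medium; dosing: one dose 10 µM, DMSO 0.25% final; times: 24 h exposure, 30 °C; measured by: OD at 615 nm; read-out basis: growth inhibition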

The nature of assay [2]: S. cerevisiae growth inhibition in restrictive medium, OD615, pilot screen, restrictive growth control, yeast lifespan reduction project (AID 706;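 active = growth inhibition above a set limit, 3 SD over mean compound inhibition, in both replicates, cut at about 43% in these data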;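 note: modified DeaD lifespan yeast strain shifted to restrictive glucose medium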). As to conditions: OD615, 48 h, at 10 µM, active compounds read high. Put shortly:
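material = engineered S. cerevisiae DeaD strain | buffer or medium = glucose-based CSMM-D restrictive medium | dosing = one concentration, 10 µM final, 0.25% DMSO | schedule = 4 h pre-growth plus 48 h compound exposure, 30 °C | detection = OD615 absorbance reading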

Assay [3] is described as follows: doxorubicin toxicity protection in MRP-1 cells – H69AR cells, CellTiter-Glo, duplicate, MRP-1 activator project, pilot screen (AID 807).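 Note: compound pretreatment 18-22 h then 72 h combined with doxorubicin; 0% = doxorubicin alone and 100% = vehicle without doxorubicin.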 As to conditions: H69AR viability with doxorubicin, CellTiter-Glo luminescence; at 10 µM; active compounds read high. For orientation: Cellular ATP, detected with luciferase, serves as a proxy for viable cell number.
Assay [4] in a line: viability of HCT116 without oncogenic beta-catenin – human colon tumor cells, pilot screen (AID 823;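 active = cell viability at or below a set limit in both duplicate runs, the limit being the all-compound median minus 4 SD, cut at about 23% in these data, passing the limit was not always enough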;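 note: 0% = wells killed by 20 µM Hyamine and 100% = untreated DMSO cell wells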). As to conditions: HCT116 beta-catenin knockout viability, CellTiter-Glo, 60 h; at 10 µM; active compounds read low.
The nature of assay [5]: viability of PTEN-null HCT116 cells – cell-based, HCT116 clonal line, CellTiter-Glo, pilot screen (AID 824;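 active = viability at or below 27.92% in each of two runs, the all-compound median minus 4 SD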;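 note: 0% = 20 µM Hyamine control and 100% = vehicle cell control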). As to conditions: HCT116 PTEN-deleted viability, 60 h, at 10 µM, active compounds read low.
Assay [6] in a line: RAM pathway blockade in budding yeast – dse1pr::URA3 reporter, 5-FOA selection, pilot screen (AID 869;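 active = inhibition over a set limit, the all-compound mean plus 3 SD, in both replicate runs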;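 note: 0% = DMSO wells with no growth and 100% = 10 µM 1-NA-PP1 with full growth; RAM network block rescues cells from 5-FOA so hits raise OD615 growth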). Particulars: S. cerevisiae dse1pr::URA3 5-FOA growth, OD615, 2 d; at 10 µM; active compounds read high; strain carries analog-sensitive mutant Cbk1 kinase.
Assay [7] in a line: RAM signaling pathway blockade in yeast – S. cerevisiae, Pdr1DBD-CYC8 efflux-inhibited sensitized strain, primary screen (AID 1298;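 active = RAM network inhibition above 8.4% in each of two replicates, 3 SD over the compound average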;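 note: 0% = DMSO untreated cells without growth and 100% = 10 µM 1-NA-PP1 full growth; higher means more yeast growth rescued from 5-FOA killing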). As to conditions: S. cerevisiae cbk1-as DSE1-URA3 strain, 5-FOA growth OD615, 2 d; at 50 µM; active compounds read high.

For the compound `COc1ccc(CCNC(=O)CC2Oc3ccc(Cl)cc3NC2=O)cc1OC` (stereo not drawn), the growth inhibition in assay [1] was -0.31%; in assay [2], -7.26%. Moreover, in assay [3], the viability increase was -0.06%. In addition, the figures for the viability in assay [4] and in assay [5] were 96.2% and 97.6%, respectively. Besides, the inhibition in assay [6] is 1.17%. In assay [7], the RAM network inhibition is 5.03%.
For `O=C(C1CC1)N1CCc2cc(Br)cc(S(=O)(=O)NC3CCCCC3)c21`, the values for the growth inhibition in assay [1] and in assay [2] were -3.11% and -25.8%, respectively. Moreover, in assay [3], the viability increase is 1.71%. Also, the viability in assay [4] is 88.5%; in assay [5], 89.4%. The inhibition in assay [6] was 0.275%. Moreover, the RAM network inhibition in assay [7] was 5.54%.
For the compound `CCOc1ccc(-c2nc(CSCC(=O)N3CCN(C(=O)c4ccco4)CC3)c(C)o2)cc1`, the growth inhibition was -0.515% in assay [1] and 26% in assay [2]. Further, in assay [3], the viability increase is -2.43%. Moreover, the viability in assay [4] was 81.9%; in assay [5], 90.4%. For the same compound, the inhibition in assay [6] is 0.525%. For the same compound, in assay [7], the RAM network inhibition is 10.9%.
In the case of `CCSc1nnc2c(n1)OC(c1ccc(C(=O)O)cc1)N(C(C)=O)c1ccccc1-2` (stereo not drawn), the growth inhibition in assay [1] was -10.1%; in assay [2] it was -2.9%. The viability increase in assay [3] was -1.34%. For the same compound, the viability in assay [4] is 107%; in assay [5], 100%. Besides, in assay [6], the inhibition is 1.66%. The RAM network inhibition in assay [7] was 2.35%.
`CC(=O)N1CCc2c(sc(NC(=O)c3ccc4c(c3)OCCO4)c2C#N)C1`: the growth inhibition in assay [1] is -0.37%; in assay [2], -8.73%. Besides, in assay [3], the viability increase was -6.36%. Besides, the results for the viability in assay [4] and in assay [5] were 35% and 35.4%, respectively. In addition, the inhibition in assay [6] is 2.62%. In assay [7], the RAM network inhibition is 4.02%.
In the case of `O=C(NCc1cccs1)C1CCN(S(=O)(=O)c2cccc3cccnc23)CC1`, the growth inhibition in assay [1] is -3.73%; in assay [2] it was -6.17%. Moreover, the viability increase in assay [3] is -0.65%. Moreover, the viability was 93% in assay [4] and 90.7% in assay [5]. Moreover, the inhibition in assay [6] is -0.03%. Besides, the RAM network inhibition in assay [7] is 1.45%.
Regarding `CC1(C)CC(N2CCN(c3ccccc3)CC2)=CC(=[N+]2CCCC2)C1`, the results for the growth inhibition in assay [1] and in assay [2] were -2.24% and -20.8%, respectively. The viability increase in assay [3] is -3.22%. The viability was 18.1% (active) in assay [4] and 18.4% (active) in assay [5]. Moreover, in assay [6], the inhibition was 1.37%. Moreover, the RAM network inhibition in assay [7] was 0.52%.
Consider `Cc1ccc(C(=O)CC2(O)C(=O)N(C)c3ccccc32)o1` (stereo not drawn), for which the results for the growth inhibition in assay [1] and in assay [2] were -7.12% and -13.5%, respectively. Further, in assay [3], the viability increase was -2.33%. For the same compound, the values for the viability in assay [4] and in assay [5] were 99.3% and 96.2%, respectively. Also, in assay [6], the inhibition was 0.645%. The RAM network inhibition in assay [7] is 1.32%.
Turning to `CCc1cc2c(=O)n(N)c(CCC(=O)O)nc2s1`, the growth inhibition in assay [1] was -14.9%; in assay [2], -3.94%. In addition, the viability increase in assay [3] was -1.37%. Moreover, the viability is 100% in assay [4] and 96.1% in assay [5]. For the same compound, in assay [6], the inhibition is 0.425%. For the same compound, the RAM network inhibition in assay [7] was 8.13%.
Consider `O=C(O)CC1(Cc2nc(-c3cccs3)no2)CCCC1`, for which the growth inhibition is 5.79% in assay [1] and 0.06% in assay [2]. In addition, in assay [3], the viability increase was 0.13%. The viability was 96.1% in assay [4] and 94.6% in assay [5]. In addition, the inhibition in assay [6] was 0.35%. In assay [7], the RAM network inhibition is -0.58%.
For the compound `Cc1cc2ncn(C(=O)c3c(-c4c(Cl)cccc4Cl)noc3C)c2cc1C`, the figures for the growth inhibition in assay [1] and in assay [2] were 0.3% and 5.04%, respectively. In addition, the viability increase in assay [3] was -3.42%. In addition, the viability in assay [4] was 95.5%; in assay [5], 94.5%. Also, the inhibition in assay [6] is 1.99%. Besides, the RAM network inhibition in assay [7] was 8.25%.
As to `COc1cccc(C(=O)Nc2ccc3nc(N4CCN(c5ncccn5)CC4)cc(C)c3c2)c1OC`, the growth inhibition in assay [1] is 12%; in assay [2] it was -8.24%. Besides, the viability increase in assay [3] was -5.36%. The figures for the viability in assay [4] and in assay [5] were 9.73% (active) and 12.8% (active), respectively. In assay [6], the inhibition is 0.73%. Moreover, the RAM network inhibition in assay [7] is 4.05%.
Take `COc1ccc(C(=O)Nc2ccc(S(=O)(=O)Nc3cc(C)nc(C)n3)cc2)c(OC)c1`: the growth inhibition in assay [1] is 6.9%; in assay [2], -0.365%. Moreover, in assay [3], the viability increase was 0.28%. Moreover, the viability in assay [4] was 98.6%; in assay [5], 95.8%. For the same compound, the inhibition in assay [6] is 1.77%. Further, in assay [7], the RAM network inhibition is 3.78%.
On to `CCOC(=O)c1cc(-c2nnc(-c3ccc(Cl)cc3)o2)c(C)nc1C`, for which the growth inhibition in assay [1] is -16.3%; in assay [2], -14.2%. Besides, in assay [3], the viability increase was -0.9%. The viability in assay [4] was 99.7%; in assay [5] it was 93.6%. Moreover, the inhibition in assay [6] is 2.19%. Besides, in assay [7], the RAM network inhibition is 2.13%.
As for `CN(C)S(=O)(=O)c1ccc2c(c1)c(=O)c(C(=O)N1CCN(c3ccccn3)CC1)cn2C`, the results for the growth inhibition in assay [1] and in assay [2] were -5.42% and 5.45%, respectively. In addition, the viability increase in assay [3] was 1.06%. Also, the figures for the viability in assay [4] and in assay [5] were 97.9% and 104%, respectively. In assay [6], the inhibition is 0.415%. The RAM network inhibition in assay [7] was 4.54%.
In the case of `COc1ccccc1NC(=O)NCCN1C(=O)C2C3C=CC(C3)C2C1=O` (stereo not drawn), the growth inhibition in assay [1] is -16.2%; in assay [2] it was -7.88%. For the same compound, the viability increase in assay [3] is -0.36%. Besides, the viability is 106% in assay [4] and 105% in assay [5]. Besides, the inhibition in assay [6] was 1.71%. Besides, the RAM network inhibition in assay [7] was 5.38%.
Regarding `CCC1CCCCN1C(=O)CSc1nnc(-c2cccc(Cl)c2)o1` (stereo not drawn), the growth inhibition is 8.15% in assay [1] and 46.1% (active) in assay [2]. Besides, the viability increase in assay [3] was -3.24%. Further, the viability is 86.8% in assay [4] and 91.5% in assay [5]. For the same compound, the inhibition in assay [6] is 1.4%. The RAM network inhibition in assay [7] is 1.06%.
Take `COc1cccc(C2CC(c3ccccc3OC)n3nc(N)nc3N2)c1` (stereo not drawn): the growth inhibition in assay [1] is -0.495%; in assay [2] it was 6.87%. The viability increase in assay [3] was -1.09%. The viability in assay [4] was 98.1%; in assay [5] it was 95.2%. For the same compound, the inhibition in assay [6] was 1.06%. In assay [7], the RAM network inhibition was 1.98%.
For the compound `COc1ccccc1CNC(=O)C1COc2ccccc2O1` (stereo not drawn), the growth inhibition in assay [1] was -13.9%; in assay [2] it was -2.38%. The viability increase in assay [3] was 0.65%. For the same compound, the viability in assay [4] is 98.8%; in assay [5], 88.5%. Moreover, the inhibition in assay [6] was 2.73%. The RAM network inhibition in assay [7] is 2.77%.
As for `Cn1c(CCNC(=O)c2ccc(F)cc2)nc2ccccc21`, the growth inhibition in assay [1] is 0.71%; in assay [2], -11%. Besides, the viability increase in assay [3] is 2.04%. Besides, the viability is 105% in assay [4] and 99.7% in assay [5]. For the same compound, the inhibition in assay [6] was 1.2%. In assay [7], the RAM network inhibition is 4.26%.
In the case of `Cc1nn(-c2ccccc2)c2c1C(c1ccncc1)C(C#N)=C(N)O2` (stereo not drawn), the growth inhibition in assay [1] was -12.9%; in assay [2], -0.78%. Further, the viability increase in assay [3] was -0.07%. For the same compound, the viability in assay [4] is 92.8%; in assay [5] it was 89.6%. In assay [6], the inhibition is 0.975%. Further, in assay [7], the RAM network inhibition is 4.36%.
With `Cc1ccc(-c2nn3c(C)nnc3s2)cc1NC(=O)COc1ccc(Cl)cc1`, the growth inhibition in assay [1] is -4.13%; in assay [2] it was 25.3%. The viability increase in assay [3] is -1.1%. The viability in assay [4] is 93.8%; in assay [5], 90.8%. Besides, the inhibition in assay [6] was 2.17%. Further, the RAM network inhibition in assay [7] was 6.41%.
Consider `CCOC(=O)N1CCN(C(=O)CN(c2ccc(Oc3ccccc3)cc2)S(C)(=O)=O)CC1`, for which the growth inhibition in assay [1] was -5.22%; in assay [2], -15.6%. For the same compound, the viability increase in assay [3] is -2%. The viability in assay [4] was 75.2%; in assay [5], 66.2%. Moreover, in assay [6], the inhibition was 0.265%. Also, the RAM network inhibition in assay [7] was 2.44%.
`COc1ccc(NC(=O)[C@H](CCS(C)(=O)=O)N2Cc3ccccc3C2=O)c(OC)c1`: the growth inhibition is -0.525% in assay [1] and -0.57% in assay [2]. Moreover, in assay [3], the viability increase was 0.69%. Besides, the viability was 104% in assay [4] and 100% in assay [5]. Besides, the inhibition in assay [6] was 2.29%. Further, the RAM network inhibition in assay [7] is 1.93%.
